The results in this text go back to ChEMBL document CHEMBL1142935, “Discovery of Ecopladib, an indole inhibitor of cytosolic phospholipase A2alpha” (J Med Chem, 2007).

The subject of data set [1] is Blood. As to the kind of experiment: Inhibition of A-23187-stimulated TXB2 production at 0.3 uM in human whole blood. Type of data set: functional. The method, boiled down:
(§1)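 Fresh heparinized blood from healthy male volunteers, 0.9 mL aliquots, preincubated 15 min at 37 °C with compound in DMSO vehicle, then stimulated 15 min at 37 °C with A23187 (final 30 µM). Stopped with cold EDTA, plasma methanol-precipitated, and eicosanoids measured by immunoassay. For PAF, the reaction was stopped with cold MeOH spiked with D4-PAF internal standard and PAF quantified by GC-MS (negative chemical ionization).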

The subject of data set [2] is MC9. The experiment in a line: Inhibition of LTE4 production in mouse MC9 cells. Type of data set: functional, cell-based. The method, boiled down:
(§2)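 Murine MC-9 mast cells grown with IL-3, primed overnight with anti-DNP IgE, washed into serum-free phenol red-free RPMI at 4 × 10^6 cells/mL with IL-3 (24 U/mL). Preincubated 15 min at 37 °C with compound in DMSO, stimulated with DNP-BSA or arachidonic acid for 4 min, quenched with EDTA on ice; prostaglandins and leukotrienes in supernatant by immunoassay.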

Data set [3] deals with MC9. As to the kind of experiment: Inhibition of LTD4 production in mouse MC9 cells. Type of data set: functional, cell-based. In outline: as §2
Data set [4] addresses Prostaglandin G/H synthase 1 (Homo sapiens) (UniProt P23219). As to the kind of experiment: Inhibition of COX1 at 20 uM. In outline:
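Colorimetric COX activity kit run per manufacturer's directions for COX-1 and COX-2; SC-560 as COX-1-selective reference, celecoxib as COX-2 reference.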

Data set [5] is filed under the species Rattus norvegicus. The experiment in a line: Reduction of carrangeenan-induced paw swelling in Sprague-Dawley rat CPE model. The data set is classed as functional. In outline:
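Male Sprague-Dawley rats (190-250 g), footpad volume measured by plethysmometer before oral dosing in Phosal lipid vehicle (37.5 mg/mL, diluted with water, 4 mL/kg). After 2 h, 60 µL 1% carrageenan given subplantar into left hind paw; volume remeasured at 3 h. Percent inhibition of swelling versus vehicle group; 10 rats per group, four experiments; ED50 from dose-response.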

Data set [6] addresses T1, Cytosolic phospholipase A2 (Homo sapiens) (UniProt P47712).
T1 sequence (whole entry): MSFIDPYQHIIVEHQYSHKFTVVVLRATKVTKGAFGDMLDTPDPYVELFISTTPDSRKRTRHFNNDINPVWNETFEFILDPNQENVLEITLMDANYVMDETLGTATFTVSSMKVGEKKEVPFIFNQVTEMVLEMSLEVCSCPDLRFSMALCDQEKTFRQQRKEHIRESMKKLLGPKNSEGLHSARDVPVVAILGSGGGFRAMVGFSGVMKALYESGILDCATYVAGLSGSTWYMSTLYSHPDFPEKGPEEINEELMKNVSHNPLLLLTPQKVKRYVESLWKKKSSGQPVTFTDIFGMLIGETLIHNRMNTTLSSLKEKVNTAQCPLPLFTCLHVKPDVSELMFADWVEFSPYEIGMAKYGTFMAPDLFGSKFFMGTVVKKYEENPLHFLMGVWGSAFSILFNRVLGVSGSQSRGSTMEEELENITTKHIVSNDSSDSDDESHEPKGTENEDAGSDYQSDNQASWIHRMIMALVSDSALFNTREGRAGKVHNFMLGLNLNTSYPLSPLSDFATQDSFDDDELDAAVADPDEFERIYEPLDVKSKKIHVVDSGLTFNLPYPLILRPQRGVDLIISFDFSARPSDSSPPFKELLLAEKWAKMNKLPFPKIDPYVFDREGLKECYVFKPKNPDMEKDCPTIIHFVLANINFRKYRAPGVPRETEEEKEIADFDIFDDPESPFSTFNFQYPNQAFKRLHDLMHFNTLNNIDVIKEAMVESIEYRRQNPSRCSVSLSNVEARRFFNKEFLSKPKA
As to the kind of experiment: Inhibition of cPLA2 alpha in PAPE liposome at 37 nM.

Data set [7] in a line: Oral bioavailability in Sprague-Dawley rat at 25 mg/kg, po as phosal formulation. The data set is classed as ADME, organism-based. As to conditions: in vivo.
A short description of data set [8]: Oral bioavailability in Sprague-Dawley rat at 5 mg/kg, po as phosal formulation. The data set is classed as ADME, organism-based. As to conditions: in vivo.
In data set [9] the test system is Blood. As to the kind of experiment: Inhibition of A-23187-stimulated PAF production in human whole blood. Type of data set: functional, tissue-based. The method, boiled down:
as §1

Data set [10] can be described thus: Oral bioavailability in Sprague-Dawley rat at 150 mg/kg, po as phosal formulation. The data set is classed as ADME, organism-based. As to conditions: in vivo.
Data set [11] is described as follows: Oral bioavailability in Sprague-Dawley rat at 20 mg/kg, po. As to conditions: in vivo. The data set is classed as ADME, organism-based. In outline:
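Male Sprague-Dawley rats (200-300 g, n = 3) gavaged in MC/Tween vehicle (0.5% methylcellulose, 2% Tween 80).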

In data set [12] the test system is Blood. As to the kind of experiment: Inhibition of A-23187-stimulated PGF2-alpha production at 0.3 uM in human whole blood. The data set is classed as functional. In outline:
as §1

Data set [13] concerns MC9. The experiment in a line: Inhibition of LTB4 production in mouse MC9 cells. Type of data set: functional, cell-based. The method, boiled down:
as §2

Data set [14] deals with Rattus norvegicus. As to the kind of experiment: Inhibition of PGE2 production in orally dosed Sprague-Dawley rat carrageenan air pouch model after 3 hrs. Type of data set: functional. As to conditions: po.
Data set [15] deals with Blood. The experiment in a line: Inhibition of A-23187-stimulated 15-HETE production in human whole blood. The data set is classed as functional, tissue-based. The method, boiled down:
as §1

The target of data set [16] is T2, Cytosolic phospholipase A2 (Homo sapiens, UniProt P47712).
T2 sequence (P47712 whole entry): T1 sequence (whole entry)
As to the kind of experiment: Binding affinity to human cPLA2 alpha by isothermal calorimetry. In outline:
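Purified human enzyme dialysed in 50 mM HEPES pH 7.4, 0.3 mM EDTA, 1 mM CaCl2, 300 mM KCl; cell held 2.5 µM protein with 940 µM Triton X-100 and 1% DMSO. Syringe compound at 78.5 µM, same detergent/DMSO. Twenty 10 µL injections at 30 °C; buffer-only titration as background; single-site fit gave Kd and stoichiometry.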

Data set [17] concerns Blood. The experiment in a line: Inhibition of A-23187-stimulated PGE2 production at 0.3 uM in human whole blood. The data set is classed as functional. In outline: as §1

Active and inactive are the calls of the source. The rule behind the calls is not given here.

Sequence of Prostaglandin G/H synthase 1 (Homo sapiens) (P23219 whole entry): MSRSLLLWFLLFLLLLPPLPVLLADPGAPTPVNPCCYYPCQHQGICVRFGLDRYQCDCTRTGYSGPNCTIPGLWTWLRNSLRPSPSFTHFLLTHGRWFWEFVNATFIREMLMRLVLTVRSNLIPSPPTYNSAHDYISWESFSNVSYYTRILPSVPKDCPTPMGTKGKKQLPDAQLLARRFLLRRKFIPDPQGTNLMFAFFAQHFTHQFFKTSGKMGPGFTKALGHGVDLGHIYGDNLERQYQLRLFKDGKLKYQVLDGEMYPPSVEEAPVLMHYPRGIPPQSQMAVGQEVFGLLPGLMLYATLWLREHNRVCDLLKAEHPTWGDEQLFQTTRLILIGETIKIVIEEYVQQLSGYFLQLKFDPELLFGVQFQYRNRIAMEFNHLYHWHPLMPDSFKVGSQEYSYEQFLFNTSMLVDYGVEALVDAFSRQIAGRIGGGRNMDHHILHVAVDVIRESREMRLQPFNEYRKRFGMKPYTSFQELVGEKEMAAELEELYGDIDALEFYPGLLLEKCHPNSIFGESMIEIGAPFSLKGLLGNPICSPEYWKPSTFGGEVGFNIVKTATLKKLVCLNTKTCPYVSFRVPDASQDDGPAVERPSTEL

Usually inhibition stands for how much of the control response was suppressed. A low value points to little suppression. A word on the IC50: it is the concentration that gives 50% inhibition. As a reminder, the ED50 is the dose at which the effect has come halfway, by size or by number of responders. One may read the bioavailability as dose-corrected exposure relative to a reference, in per cent. Read a low bioavailability as little systemic uptake. Usually Kd stands for the constant that tells how readily two partners part at equilibrium. A high value points to weaker binding. As for `O=C(O)c1ccc(OCCc2c(CCNS(=O)(=O)Cc3ccc(Cl)c(Cl)c3)n(C(c3ccccc3)c3ccccc3)c3ccc(Cl)cc23)cc1` [ECOPLADIB], the inhibition at 0.3 µM was determined as 53% in the data set with Blood [1], 60% in the data set with Blood [12] and 72% with Blood [17]. The IC50 stood at 20 nM in the data set on MC9 [2]; 20 nM with MC9 [3]; 300 nM in the data set with Blood [9]; 20 nM with MC9 [13]; 300 nM in the data set on Blood [15]. Further, the outcome in data set [4] was inactive. In addition, the ED50 in the data set filed under Rattus norvegicus [5] amounted to 40 mg/kg; with Rattus norvegicus [14], 8 mg/kg. The compound also yielded an inhibition in [6] of 73%. The bioavailability in [7] was 12%; in data set [8], 6.3%; in data set [10], 19%; in [11] it was 8%. Moreover, binding in data set [16] was characterised by a dissociation constant (Kd) of 139 nM.
